Test results: ChEMBL document CHEMBL1275484, “Rifampin and rifaximin resistance in clinical isolates of Clostridium difficile” (Antimicrob Agents Chemother, 2008)
Converted amounts (≈) assume the structure as drawn.

How the values were obtained:
Type in all cases: functional
Clostridioides difficile [1] = experiment: Antimicrobial activity against Clostridium difficile isolate 76 by agar dilution method
Procedure, shortened: (§1)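 CLSI reference agar dilution for anaerobes, with endpoints read per guideline M11-A7. Rifaximin was dissolved in methanol, diluted in 0.1 M phosphate buffer pH 7.4 with 0.45% SDS, and tested at 0.0009–256 μg/ml. Rifampin was dissolved in methanol, diluted in water, and tested at 0.00001–256 μg/ml. Control strain: C. difficile ATCC 70005. Isolates were typed by HindIII REA.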

Clostridioides difficile [2] = experiment: Antimicrobial activity against rifaximin-resistant Clostridium difficile isolate 64 expressing RpoB H502R mutant by agar dilution method
Procedure, shortened: (§2)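 MICs were found by the CLSI reference agar dilution method for anaerobes, with endpoints read per M11-A7 and C. difficile […] as control. Rifaximin was dissolved in methanol, diluted in 0.1 M phosphate buffer pH 7.4 with 0.45% SDS, and tested at 0.0009–256 μg/ml. Rifampin was dissolved in methanol, diluted in water, and tested at 0.00001–256 μg/ml.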

Clostridioides difficile [3] = experiment: Antimicrobial activity against Clostridium difficile isolate 13 by Etest
Procedure, shortened: (§3)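 Rifampin MIC by Etest strip on brucella blood agar, run per the strip maker's instructions. Isolates were HindIII REA-typed clinical C. difficile.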

Clostridioides difficile [4] = experiment: Antimicrobial activity against Clostridium difficile isolate 7 by Etest
Procedure, shortened: (§4)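 Rifampin MIC by Etest on brucella blood agar, run per the strip manufacturer's instructions, against clinical isolates typed by HindIII REA.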

Clostridioides difficile [5] = experiment: Antimicrobial activity against Clostridium difficile isolate 3 by Etest; procedure, shortened: as §3
Clostridioides difficile [6] = experiment: Antimicrobial activity against Clostridium difficile isolate 1 by Etest; procedure, shortened: as §3
Clostridioides difficile [7] = experiment: Antimicrobial activity against Clostridium difficile isolate 46 by Etest
Procedure, shortened: (§5)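 Rifampin Etest strips were run on brucella blood agar following the manufacturer's instructions to give an MIC. Clinical isolates were typed by HindIII REA.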

Clostridioides difficile [8] = experiment: Antimicrobial activity against Clostridium difficile isolate 1 by agar dilution method
Procedure, shortened: (§6)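 MIC by CLSI reference agar dilution for anaerobes, with endpoints read per M11-A7 and C. difficile […] as control. Rifaximin was dissolved in methanol, diluted in 0.1 M phosphate buffer pH 7.4 plus 0.45% SDS, and tested at 0.0009–256 μg/ml. Rifampin was dissolved in methanol, diluted in water, and tested at 0.00001–256 μg/ml.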

Clostridioides difficile [9] = experiment: Antimicrobial activity against Clostridium difficile isolate 9 by agar dilution method; procedure, shortened: as §1
Clostridioides difficile [10] = experiment: Antimicrobial activity against Clostridium difficile isolate 37 by Etest; procedure, shortened: as §3
Clostridioides difficile [11] = experiment: Antimicrobial activity against Clostridium difficile isolate 59 by Etest; procedure, shortened: as §5
Clostridioides difficile [12] = experiment: Antimicrobial activity against Clostridium difficile isolate 36 by Etest; procedure, shortened: as §3
Clostridioides difficile [13] = experiment: Antimicrobial activity against Clostridium difficile isolate 33 by Etest; procedure, shortened: as §3
Clostridioides difficile [14] = experiment: Antimicrobial activity against Clostridium difficile isolate 31 by agar dilution method; procedure, shortened: as §6
Clostridioides difficile [15] = experiment: Antimicrobial activity against Clostridium difficile isolate 7 by agar dilution method; procedure, shortened: as §1
Clostridioides difficile [16] = experiment: Antimicrobial activity against Clostridium difficile isolate 14 by agar dilution method; procedure, shortened: as §6
Clostridioides difficile [17] = experiment: Antimicrobial activity against rifaximin-resistant Clostridium difficile isolate 4 expressing RpoB S488T and R505K mutants by agar dilution method; procedure, shortened: as §2
Clostridioides difficile [18] = experiment: Antimicrobial activity against Clostridium difficile isolate 52 by Etest; procedure, shortened: as §5
Clostridioides difficile [19] = experiment: Antimicrobial activity against Clostridium difficile isolate 76 by Etest; procedure, shortened: as §4
Clostridioides difficile [20] = experiment: Antimicrobial activity against rifaximin-resistant Clostridium difficile isolate 50 expressing RpoB R505K mutant by agar dilution method; procedure, shortened: as §2
Clostridioides difficile [21] = experiment: Antimicrobial activity against Clostridium difficile isolate 12 expressing RpoB H502N and R505K mutants by Etest
Procedure, shortened: (§7)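 Rifampin Etest on clinical C. difficile isolates typed by HindIII REA, run per the strip manufacturer's instructions on brucella blood agar, with the MIC read from the strip.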

Clostridioides difficile [22] = experiment: Antimicrobial activity against Clostridium difficile isolate 45 by Etest; procedure, shortened: as §5
Clostridioides difficile [23] = experiment: Antimicrobial activity against Clostridium difficile isolate 44 by agar dilution method
Procedure, shortened: as §1, with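 “dilution method” for “dilution”, “(pH 7.4)” for “pH 7.4”, “μg/ml.” for “μg/ml. Control strain:”, “[…] served as control.” for “70005.”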

Clostridioides difficile [24] = experiment: Antimicrobial activity against Clostridium difficile isolate 56 by Etest; procedure, shortened: as §5
Clostridioides difficile [25] = experiment: Antimicrobial activity against Clostridium difficile isolate 56 by agar dilution method
Procedure, shortened: as §1, with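 “dilution method” for “dilution”, “(pH 7.4)” for “pH 7.4”, “μg/ml.” for “μg/ml. Control strain:”, “[…] served as control.” for “70005.”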

Clostridioides difficile [26] = experiment: Antimicrobial activity against Clostridium difficile isolate 51 by agar dilution method
Procedure, shortened: as §1, with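 “dilution method” for “dilution”, “(pH 7.4)” for “pH 7.4”, “μg/ml.” for “μg/ml. Control strain:”, “[…] served as control.” for “70005.”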

Clostridioides difficile [27] = experiment: Antimicrobial activity against rifaximin-resistant Clostridium difficile isolate 21 expressing RpoB H502N and R505K mutants by Etest; procedure, shortened: as §7
Clostridioides difficile [28] = experiment: Antimicrobial activity against Clostridium difficile isolate 20 by agar dilution method; procedure, shortened: as §6
Clostridioides difficile [29] = experiment: Antimicrobial activity against Clostridium difficile isolate 6 by agar dilution method
Procedure, shortened: as §1, with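 “dilution method” for “dilution”, “(pH 7.4)” for “pH 7.4”, “μg/ml.” for “μg/ml. Control strain:”, “[…] served as control.” for “70005.”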

Clostridioides difficile [30] = experiment: Antimicrobial activity against Clostridium difficile isolate 78 by agar dilution method; procedure, shortened: as §1
Clostridioides difficile [31] = experiment: Antimicrobial activity against Clostridium difficile isolate 2 by Etest; procedure, shortened: as §3
Clostridioides difficile [32] = experiment: Antimicrobial activity against Clostridium difficile isolate 23 by agar dilution method; procedure, shortened: as §6
Clostridioides difficile [33] = experiment: Antimicrobial activity against Clostridium difficile isolate 55 by agar dilution method
Procedure, shortened: as §1, with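 “dilution method” for “dilution”, “(pH 7.4)” for “pH 7.4”, “μg/ml.” for “μg/ml. Control strain:”, “[…] served as control.” for “70005.”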

Clostridioides difficile [34] = experiment: Antimicrobial activity against Clostridium difficile isolate 58 by agar dilution method
Procedure, shortened: as §1, with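 “dilution method” for “dilution”, “(pH 7.4)” for “pH 7.4”, “μg/ml.” for “μg/ml. Control strain:”, “[…] served as control.” for “70005.”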

Clostridioides difficile [35] = experiment: Antimicrobial activity against Clostridium difficile isolate 60 by Etest; procedure, shortened: as §5
Clostridioides difficile [36] = experiment: Antimicrobial activity against Clostridium difficile isolate 39 by agar dilution method
Procedure, shortened: as §1, with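 “dilution method” for “dilution”, “(pH 7.4)” for “pH 7.4”, “μg/ml.” for “μg/ml. Control strain:”, “[…] served as control.” for “70005.”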

Clostridioides difficile [37] = experiment: Antimicrobial activity against Clostridium difficile isolate 32 by agar dilution method; procedure, shortened: as §6
Clostridioides difficile [38] = experiment: Antimicrobial activity against Clostridium difficile isolate 45 by agar dilution method
Procedure, shortened: as §1, with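 “dilution method” for “dilution”, “(pH 7.4)” for “pH 7.4”, “μg/ml.” for “μg/ml. Control strain:”, “[…] served as control.” for “70005.”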

Clostridioides difficile [39] = experiment: Antimicrobial activity against Clostridium difficile isolate 72 by agar dilution method; procedure, shortened: as §1
Clostridioides difficile [40] = experiment: Antimicrobial activity against rifaximin-resistant Clostridium difficile isolate 4 expressing RpoB S488T and R505K mutants by Etest; procedure, shortened: as §7
Clostridioides difficile [41] = experiment: Antimicrobial activity against Clostridium difficile isolate 79 by agar dilution method; procedure, shortened: as §1
Clostridioides difficile [42] = experiment: Antimicrobial activity against Clostridium difficile isolate 39 by Etest; procedure, shortened: as §5
Clostridioides difficile [43] = experiment: Antimicrobial activity against Clostridium difficile isolate 47 by Etest; procedure, shortened: as §5
Clostridioides difficile [44] = experiment: Antimicrobial activity against Clostridium difficile isolate 35 by agar dilution method; procedure, shortened: as §6
Clostridioides difficile [45] = experiment: Antimicrobial activity against Clostridium difficile isolate 27 by Etest; procedure, shortened: as §3
Clostridioides difficile [46] = experiment: Antimicrobial activity against Clostridium difficile isolate 27 by agar dilution method; procedure, shortened: as §6
Clostridioides difficile [47] = experiment: Antimicrobial activity against Clostridium difficile isolate 69 by Etest; procedure, shortened: as §4
Clostridioides difficile [48] = experiment: Antimicrobial activity against Clostridium difficile isolate 19 by agar dilution method; procedure, shortened: as §6
Clostridioides difficile [49] = experiment: Antimicrobial activity against Clostridium difficile isolate 54 by agar dilution method
Procedure, shortened: as §1, with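 “dilution method” for “dilution”, “(pH 7.4)” for “pH 7.4”, “μg/ml.” for “μg/ml. Control strain:”, “[…] served as control.” for “70005.”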

Clostridioides difficile [50] = experiment: Antimicrobial activity against rifaximin-resistant Clostridium difficile isolate 24 expressing RpoB H502N and R505K mutants by Etest; procedure, shortened: as §7
Clostridioides difficile [51] = experiment: Antimicrobial activity against Clostridium difficile isolate 29 by agar dilution method; procedure, shortened: as §6

CO[C@H]1/C=C/O[C@@]2(C)Oc3c(C)c(O)c4c(O)c(c(/C=N/N5CCN(C)CC5)c(O)c4c3C2=O)NC(=O)/C(C)=C\C=C\[C@H](C)[C@H](O)[C@@H](C)[C@@H](O)[C@@H](C)[C@H](OC(C)=O)[C@@H]1C [RIFAMPIN]
MIC (Clostridioides difficile [1]): 0.06 ng/mL (≈ 0.0729 nM)
MIC (Clostridioides difficile [2]): > 256000 ng/mL
MIC (Clostridioides difficile [3]): < 2 ng/mL
MIC (Clostridioides difficile [4]): < 2 ng/mL
MIC (Clostridioides difficile [5]): 4 ng/mL (≈ 4.86 nM)
MIC (Clostridioides difficile [6]): < 2 ng/mL
MIC (Clostridioides difficile [7]): < 2 ng/mL
MIC (Clostridioides difficile [8]): 0.06 ng/mL (≈ 0.0729 nM)
MIC (Clostridioides difficile [9]): 0.06 ng/mL (≈ 0.0729 nM)
MIC (Clostridioides difficile [10]): < 2 ng/mL
MIC (Clostridioides difficile [11]): < 2 ng/mL
MIC (Clostridioides difficile [12]): < 2 ng/mL
MIC (Clostridioides difficile [13]): < 2 ng/mL
MIC (Clostridioides difficile [14]): 0.9 ng/mL (≈ 1.09 nM)
MIC (Clostridioides difficile [15]): 0.06 ng/mL (≈ 0.0729 nM)
MIC (Clostridioides difficile [16]): 0.9 ng/mL (≈ 1.09 nM)
MIC (Clostridioides difficile [17]): > 256000 ng/mL
MIC (Clostridioides difficile [18]): < 2 ng/mL
MIC (Clostridioides difficile [19]): < 2 ng/mL
MIC (Clostridioides difficile [20]): 128000 ng/mL (≈ 156000 nM)
MIC (Clostridioides difficile [21]): > 32000 ng/mL
MIC (Clostridioides difficile [22]): < 2 ng/mL
MIC (Clostridioides difficile [23]): 0.9 ng/mL (≈ 1.09 nM)
MIC (Clostridioides difficile [24]): < 2 ng/mL
MIC (Clostridioides difficile [25]): 0.9 ng/mL (≈ 1.09 nM)
MIC (Clostridioides difficile [26]): 0.9 ng/mL (≈ 1.09 nM)
MIC (Clostridioides difficile [27]): > 32000 ng/mL
MIC (Clostridioides difficile [28]): 0.9 ng/mL (≈ 1.09 nM)
MIC (Clostridioides difficile [29]): 0.06 ng/mL (≈ 0.0729 nM)
MIC (Clostridioides difficile [30]): 0.06 ng/mL (≈ 0.0729 nM)
MIC (Clostridioides difficile [31]): < 2 ng/mL
MIC (Clostridioides difficile [32]): 0.9 ng/mL (≈ 1.09 nM)
MIC (Clostridioides difficile [33]): 0.9 ng/mL (≈ 1.09 nM)
MIC (Clostridioides difficile [34]): 0.9 ng/mL (≈ 1.09 nM)
MIC (Clostridioides difficile [35]): < 2 ng/mL
MIC (Clostridioides difficile [36]): 0.9 ng/mL (≈ 1.09 nM)
MIC (Clostridioides difficile [37]): 0.9 ng/mL (≈ 1.09 nM)
MIC (Clostridioides difficile [38]): 0.9 ng/mL (≈ 1.09 nM)
MIC (Clostridioides difficile [39]): 0.06 ng/mL (≈ 0.0729 nM)
MIC (Clostridioides difficile [40]): > 32000 ng/mL
MIC (Clostridioides difficile [41]): 0.06 ng/mL (≈ 0.0729 nM)
MIC (Clostridioides difficile [42]): < 2 ng/mL
MIC (Clostridioides difficile [43]): < 2 ng/mL
MIC (Clostridioides difficile [44]): 0.9 ng/mL (≈ 1.09 nM)
MIC (Clostridioides difficile [45]): < 2 ng/mL
MIC (Clostridioides difficile [46]): 0.4 ng/mL (≈ 0.486 nM)
MIC (Clostridioides difficile [47]): < 2 ng/mL
MIC (Clostridioides difficile [48]): 0.9 ng/mL (≈ 1.09 nM)
MIC (Clostridioides difficile [49]): 0.9 ng/mL (≈ 1.09 nM)
MIC (Clostridioides difficile [50]): > 32000 ng/mL
MIC (Clostridioides difficile [51]): 0.9 ng/mL (≈ 1.09 nM)
